Results as given in PubChem BioAssay.

Target: Voltage-gated potassium channel subunit beta-2 (Rattus norvegicus) (UniProt P62483)
Assay: enhancers of rat Kvbeta2 NADPH turnover – biochemical, NADPH fluorescence, primary screen (AID 623;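 active = NADPH fluorescence slope more negative than the mean of all samples by about 3 SD, 99.7% confidence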;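 note: fluorescence intensity change per second fitted from 20 to 320 s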)
Conditions: Recombinant KvBeta, NADPH fluorescence decrease slope, 10 min; at 10 µM; stronger effect = lower value

Voltage-gated potassium channel subunit beta-2 (Rattus norvegicus), sequence (P62483 whole entry, looked up): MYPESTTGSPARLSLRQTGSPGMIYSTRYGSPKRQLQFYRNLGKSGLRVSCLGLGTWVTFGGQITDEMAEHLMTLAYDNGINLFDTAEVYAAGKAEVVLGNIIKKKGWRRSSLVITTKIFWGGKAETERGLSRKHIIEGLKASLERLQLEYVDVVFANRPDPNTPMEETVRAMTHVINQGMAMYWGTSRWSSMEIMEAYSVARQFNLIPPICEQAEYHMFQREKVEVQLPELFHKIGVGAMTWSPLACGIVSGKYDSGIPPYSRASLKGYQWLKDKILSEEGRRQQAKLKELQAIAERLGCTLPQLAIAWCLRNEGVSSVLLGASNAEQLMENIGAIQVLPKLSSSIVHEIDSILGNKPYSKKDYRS

NADPH fluorescence slope, inactive:
CCOC(=O)c1cnc(-n2nc(C)cc2C)nc1Nc1ccc(N(C)C)cc1 -4.7e-05
Cc1ccc(S(=O)(=O)N2CCOCC2)cc1C(=O)Nc1ccccn1 -3.9e-05
COC(=O)c1ccc(CNC(=O)COc2ccccc2Br)o1 -8.6e-06
Cc1cc2oc(=O)cc(CN3CCCCC3)c2cc1C(C)C -2.5e-05
Cc1ccc(N2CC(C(=O)Nc3nnc(C)s3)CC2=O)cc1 (centres undefined) -3e-05
Cc1ccc(-c2[nH]nc3c2C(c2ccc(OC(=O)N4CCOCC4)cc2)C(C#N)=C(N)O3)cc1 (centres undefined) -4.2e-05
COc1cccc(NC(=O)COc2ccccc2C(N)=O)c1 6.4e-05
CCSc1nc(O)c(CC)c(=O)n1C(C)CC (centres undefined) -3.6e-05
O=C(NCC(=O)N(CCc1ccccc1)C(C(=O)NC1CCCC1)c1cccnc1)c1ccco1 (centres undefined) 1.4e-05
CCCn1cnc2c(c1=O)c1nc3ccccc3nc1n2Cc1ccccc1OC -1.8e-05
CCn1nnc(NC(=O)c2cc3ccccc3o2)n1 -7.3e-06
c1ccc(-c2cn3cccnc3n2)cc1 -3.7e-06
COc1ccccc1-n1cnc(N)c1C(C)=O -5.1e-05
CCOC(=O)C1CCCN(C(=O)c2ccc3c(=O)n(CCOC)c(=S)[nH]c3c2)C1 (centres undefined) -6.4e-05
COc1ccc(C2C(C#N)=C(C)NC3=C2C(=O)CC(C)(C)C3)c(OC)c1 (centres undefined) -4.1e-06
O=C(CN1C(=O)NC(Cc2ccccc2)C1=O)Nc1ccccc1 (centres undefined) -5.2e-06
COC(=O)c1ccccc1NC(=O)Cn1c(-c2nonc2N)nc2ccccc21 -5.1e-05
CCCc1cc(=O)n2[nH]c(-c3ccc(Br)cc3)cc2n1 -2.2e-05
COc1ccc(OC)c(N2Cc3cc(C)c(C)cc3C2)c1 -6.9e-05
CC1CCCC(NC(=O)CSc2ncccc2C(=O)O)C1C (centres undefined) -8.3e-06
O=c1cc(-c2ccccc2)[nH]c2nc3ccccc3n12 2.4e-05
CCN1CCN(S(=O)(=O)c2ccc(S(=O)(=O)N(CC)Cc3ccccc3)cc2)CC1 4.3e-06
CCOC(=O)C1CCCN(C(=O)c2cc3c(C)nc4ccccc4c3o2)C1 (centres undefined) 0.000185
CCCC(=O)Nc1ccc(NC(=O)c2cccs2)cn1 -3.4e-05

Target: Muscarinic acetylcholine receptor M4 (Homo sapiens) (UniProt P08173)
Sequence (P08173 whole entry, looked up): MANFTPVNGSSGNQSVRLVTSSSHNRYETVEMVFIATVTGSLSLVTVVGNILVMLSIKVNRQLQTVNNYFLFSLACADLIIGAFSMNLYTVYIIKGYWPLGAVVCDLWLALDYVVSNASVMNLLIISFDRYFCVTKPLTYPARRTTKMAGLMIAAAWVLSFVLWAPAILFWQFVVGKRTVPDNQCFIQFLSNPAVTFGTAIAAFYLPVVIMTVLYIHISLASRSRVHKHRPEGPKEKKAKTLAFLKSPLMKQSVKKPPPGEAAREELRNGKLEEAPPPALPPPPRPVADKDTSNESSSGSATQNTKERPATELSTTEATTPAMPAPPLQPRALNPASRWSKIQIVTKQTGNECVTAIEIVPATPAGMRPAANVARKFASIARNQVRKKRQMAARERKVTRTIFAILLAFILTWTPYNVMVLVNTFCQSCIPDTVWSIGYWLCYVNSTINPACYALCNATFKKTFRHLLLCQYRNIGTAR
Assay: M4-linked GIRK flux change, two-sided – cell-based, HEK293 M4/GIRK, thallium flux, BTC-AM, M4 allosteric agonist project, primary screen (AID 625);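 note: thallium influx through GIRK channels coupled to M4 in HEK293 cells with BTC-AM dye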
Conditions: at 10 µM, actives lie on both sides
In short: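 System: HEK293 cells with M4 receptor and GIRK channels | Incubation: Cells overnight at 37 °C, BTC-AM loading 1 h, reads 2 min total | Technique: Kinetic BTC-AM fluorescence sampled at 1 Hz, 10 s pre-addition baseline | Measure: Post-addition slope, 15–24 s, of baseline-normalized fluorescence | Control set: Carbachol positive, DMSO negative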

Fluorescence slope, inactive:
COCCNc1nc(C(C)(C)C)nc2c1nnn2Cc1ccccc1Cl 0.00616
CNC(=O)CSc1nnc(-c2cc(C)cc(C)c2)o1 0.00519
CC(C(=O)c1ccccc1)n1cnc2ccccc2c1=O (centres undefined) 0.00459
COC(=O)COc1ccc(C(=O)OC)cc1 0.00492
CC(C)(C)OC(=O)N1CCN(c2ccc(NC(=O)c3cc4ccccc4oc3=O)cc2)CC1 0.0076
CCOC(=O)C1=C(Cn2cnc3ccccc32)NC(=O)NC1c1cc(C)ccc1C (centres undefined) 0.00427
COc1cc(OC)cc(C(=O)NCCN2CCOCC2)c1 0.00526
CC1=C(C(=O)OCCOC(C)C)C(c2cc3c(cc2Br)OCO3)C2=C(CCCC2=O)N1 (centres undefined) 0.00686
Cn1c(=O)c2ccccc2n(Cc2ccccc2F)c1=O 0.00416
COc1ccc(-c2noc(CCC(=O)Nc3nc4ccccc4s3)n2)cc1 0.0103
Cc1cc(C)n(Cc2nc3ccccc3n2C)n1 0.0071
COC(=O)c1ccccc1NC(=O)C1CCCCC1C(=O)O (centres undefined) 0.00471
COc1ccc(OC)c(NC(=O)CCN2CCN(c3ccccc3F)CC2)c1 0.00417
COc1ccc(-c2cn3c(C)c(C(=O)Nc4cc(NC(C)=O)ccc4OC)sc3n2)cc1 0.00656
COc1ccc(-n2nnc3c(=O)n(C/C=C/c4ccccc4)cnc32)cc1 0.00695
Cc1ccc(S(=O)(=O)N2CCCC2C(=O)n2nc(C)cc2C)cc1 (centres undefined) 0.00537
CCOC(=O)c1cnc(-n2nc(C)cc2C)nc1Nc1ccc(N(C)C)cc1 0.00563
Cc1ccc(S(=O)(=O)N2CCOCC2)cc1C(=O)Nc1ccccn1 0.00587
COC(=O)c1ccc(CNC(=O)COc2ccccc2Br)o1 0.00463
Cc1cc2oc(=O)cc(CN3CCCCC3)c2cc1C(C)C 0.0051
Cc1ccc(N2CC(C(=O)Nc3nnc(C)s3)CC2=O)cc1 (centres undefined) 0.00498
Cc1ccc(-c2[nH]nc3c2C(c2ccc(OC(=O)N4CCOCC4)cc2)C(C#N)=C(N)O3)cc1 (centres undefined) 0.00718
COc1cccc(NC(=O)COc2ccccc2C(N)=O)c1 0.00613
CCSc1nc(O)c(CC)c(=O)n1C(C)CC (centres undefined) 0.00478
O=C(NCC(=O)N(CCc1ccccc1)C(C(=O)NC1CCCC1)c1cccnc1)c1ccco1 (centres undefined) 0.00509
CCCn1cnc2c(c1=O)c1nc3ccccc3nc1n2Cc1ccccc1OC 0.00653
CCn1nnc(NC(=O)c2cc3ccccc3o2)n1 0.00628
c1ccc(-c2cn3cccnc3n2)cc1 0.00503
COc1ccccc1-n1cnc(N)c1C(C)=O 0.00353
CCOC(=O)C1CCCN(C(=O)c2ccc3c(=O)n(CCOC)c(=S)[nH]c3c2)C1 (centres undefined) 0.00594
COc1ccc(C2C(C#N)=C(C)NC3=C2C(=O)CC(C)(C)C3)c(OC)c1 (centres undefined) 0.00543
O=C(CN1C(=O)NC(Cc2ccccc2)C1=O)Nc1ccccc1 (centres undefined) 0.00658
COC(=O)c1ccccc1NC(=O)Cn1c(-c2nonc2N)nc2ccccc21 0.00504
CCCc1cc(=O)n2[nH]c(-c3ccc(Br)cc3)cc2n1 0.00575
COc1ccc(OC)c(N2Cc3cc(C)c(C)cc3C2)c1 0.00388
CC1CCCC(NC(=O)CSc2ncccc2C(=O)O)C1C (centres undefined) 0.00597
O=c1cc(-c2ccccc2)[nH]c2nc3ccccc3n12 0.00541
CCN1CCN(S(=O)(=O)c2ccc(S(=O)(=O)N(CC)Cc3ccccc3)cc2)CC1 0.00522
CCOC(=O)C1CCCN(C(=O)c2cc3c(C)nc4ccccc4c3o2)C1 (centres undefined) 0.00625
CCCC(=O)Nc1ccc(NC(=O)c2cccs2)cn1 0.00548
